Converted amounts (≈) assume the structure as drawn.
How the values were obtained:
Mus musculus [1] = organism: Mus musculus; experiment: Activation of UTRN promoter in mouse H2K cells assessed as upregulation of UTRN production after 48 hrs by luciferase reporter linked assay; format: functional, cell-based; settings: Mus musculus, H2K, 48 h
How it was run: (§1)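 H2K myoblasts stably carrying a utrophin (UTRN) promoter–luciferase reporter were plated 24 h before dosing and exposed to compound for 48 h. Luciferase was read by luminescence (Steady-Glo). The primary screen was at 10 μM and the secondary at six concentrations for EC50, both in triplicate. Non-EC50 values are % of the reference upregulator's maximum, given with the concentration at maximum.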

Mus musculus [2] = organism: Mus musculus; experiment: Activation of UTRN promoter in mouse H2K cells assessed as upregulation of UTRN production at 10 uM after 48 hrs by luciferase reporter linked assay; format: functional; how it was run: as §1
[3] = Aqueous solubility of the compound by turbidimetry; format: physicochemical; settings: buffer
How it was run: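 Turbidimetric aqueous solubility, reported as the final test compound concentration.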

Mus musculus [4] = experiment: Cmax in CD1 mouse at 10 mg/kg, ip; format: ADME, organism-based; design: dose 10 mg/kg, route intraperitoneal; settings: in vivo
How it was run: (§2)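 Male CD1 mice were dosed i.p. at 10 mg/kg in 95% PBS containing 0.1% Tween 20 and 5% DMSO. Plasma was sampled at 5–360 or 5–480 min. AUC is in μg.min/mL. Half-life was not calculated where the log concentration–time plot lacked a linear region of at least three points.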

[5] = Half life in human liver microsomes; format: ADME, Microsome
Mus musculus [6] = experiment: Tmax in CD1 mouse at 10 mg/kg, ip; format: ADME, organism-based; design: dose 10 mg/kg, route intraperitoneal; settings: in vivo; how it was run: as §2
[7] = Half life in mouse liver microsomes; format: ADME, Microsome
Mus musculus [8] = experiment: AUC in CD1 mouse at 10 mg/kg, ip; format: ADME, organism-based, Plasma; design: dose 10 mg/kg, route intraperitoneal; settings: in vivo; how it was run: as §2
Mus musculus [9] = experiment: Half life in CD1 mouse at 10 mg/kg, ip; format: ADME, organism-based; design: dose 10 mg/kg, route intraperitoneal; settings: in vivo; how it was run: as §2
Mus musculus [10] = organism: Mus musculus; experiment: Activation of UTRN promoter in mouse H2K cells assessed as upregulation of UTRN production at 3 uM after 48 hrs by luciferase reporter linked assay; format: functional; how it was run: as §1
Mus musculus [11] = organism: Mus musculus; experiment: Activation of UTRN promoter in mouse H2K cells assessed as upregulation of UTRN production at 10 uM after 72 hrs by RT-PCR analysis; format: functional
How it was run: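 H2K cells were seeded at 25000 per well, left 24 h, then dosed for 72 h in 1% DMSO final. Total RNA was extracted and reverse transcribed. qPCR used an amplicon spanning the UTRN exon 3–4 boundary, with β-actin as the endogenous control, and was quantified by ΔΔCT. Values are % UTRN relative to DMSO control (=100), with P value.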

Mus musculus [12] = organism: Mus musculus; experiment: Activation of UTRN promoter in mouse H2K cells assessed as upregulation of UTRN production at 30 uM after 48 hrs by luciferase reporter linked assay; format: functional; how it was run: as §1

CC(=O)Nc1ccc2oc(-c3ccccc3)nc2c1
EC50 (Mus musculus [1]): 3 µM

Cc1ccc(-c2nc3cc(NC(=O)C(C)C)ccc3o2)cc1
Activity (Mus musculus [2]): 95%

CC(C)C(=O)N(C)c1ccc2oc(-c3ccc(Cl)cc3)nc2c1
EC50 (Mus musculus [1]): > 30 µM

CC(C)C(=O)Nc1ccc2oc(-c3ccc(Cl)cc3)nc2c1
solubility kinetic [3]: 3 µM (≈ 0.944 µg/mL) | EC50 (Mus musculus [1]): 0.4 µM | Cmax (Mus musculus [4]): 2807 ng/mL | half-life [5]: 286 min | Tmax (Mus musculus [6]): 15 min | half-life [7]: 19.3 min | AUC (Mus musculus [8]): 3820 ng·h/mL | t1/2 (Mus musculus [9]): 136 min

CC(C)NC(=O)c1ccc2oc(-c3ccc(Cl)cc3)nc2c1
EC50 (Mus musculus [1]): > 30 µM

CC(C)S(=O)(=O)Nc1ccc2oc(-c3ccc(Cl)cc3)nc2c1
EC50 (Mus musculus [1]): > 30 µM

CC(C)CNc1ccc2oc(-c3ccc(Cl)cc3)nc2c1
EC50 (Mus musculus [1]): > 30 µM

C[C@H](N)C(=O)Nc1ccc2oc(-c3ccc(Cl)cc3)nc2c1
Activity (Mus musculus [10]): 35%

CCC(=O)c1ccc2oc(-c3ccc(Cl)cc3)nc2c1
EC50 (Mus musculus [1]): 0.9 µM | half-life [7]: 13 min

CC(C)C(=S)Nc1ccc2oc(-c3ccc(Cl)cc3)nc2c1
EC50 (Mus musculus [1]): > 30 µM

CC(C)C(=O)Nc1ccc2[nH]c(-c3ccc(Cl)cc3)nc2c1
EC50 (Mus musculus [1]): 10 µM

CC(C)C(=O)Nc1ccc2sc(-c3ccc(Cl)cc3)nc2c1
EC50 (Mus musculus [1]): 1.2 µM

CC(C)C(=O)Nc1ccc2oc(-c3ccc(Cl)cc3)cc2c1
EC50 (Mus musculus [1]): > 30 µM

CC(C)c1ccc2oc(-c3ccc(N)cc3O)nc2c1
EC50 (Mus musculus [1]): 1 µM

Nc1ccc(-c2nc3cc(N)ccc3o2)c(O)c1
EC50 (Mus musculus [1]): 3.5 µM

Nc1ccc2oc(-c3ccc(Cl)c(Cl)c3)nc2c1
Activity (Mus musculus [10]): 107%

CCC(=O)Nc1ccc2oc(-c3ccccc3)nc2c1
EC50 (Mus musculus [1]): 0.8 µM

CCC(=O)Nc1ccc2oc(-c3ccc(Cl)cc3)nc2c1
Activity (Mus musculus [10]): 85%

CCCC(=O)Nc1ccc2oc(-c3ccccc3)nc2c1
EC50 (Mus musculus [1]): 3 µM

CC(C)C(=O)Nc1ccc2oc(-c3ccccc3)nc2c1
EC50 (Mus musculus [1]): 0.8 µM

CCCCC(=O)Nc1ccc2oc(-c3ccccc3)nc2c1
Activity (Mus musculus [2]): 69%

O=C(Nc1ccc2oc(-c3ccccc3)nc2c1)c1ccccc1
EC50 (Mus musculus [1]): > 30 µM

CCCC(=O)Nc1ccc2oc(-c3ccc(Cl)cc3)nc2c1
EC50 (Mus musculus [1]): 3.5 µM

O=C(Nc1ccc2oc(-c3ccc(Cl)cc3)nc2c1)c1ccccc1
EC50 (Mus musculus [1]): > 30 µM

O=C(Cc1ccccc1)Nc1ccc2oc(-c3ccc(Cl)cc3)nc2c1
EC50 (Mus musculus [1]): 5 µM

O=C(CCc1ccccc1)Nc1ccc2oc(-c3ccc(Cl)cc3)nc2c1
EC50 (Mus musculus [1]): > 30 µM

COc1ccc(-c2nc3cc(NC(=O)C(C)C)ccc3o2)cc1
Activity (Mus musculus [2]): 132%

CCN(CC)c1ccc(-c2nc3cc(NC(=O)C(C)C)ccc3o2)cc1
Activity (Mus musculus [2]): 12%

CC(C)C(=O)Nc1ccc2oc(-c3ccc(C(F)(F)F)cc3)nc2c1
Activity (Mus musculus [2]): 22%

CC(C)C(=O)Nc1ccc2oc(-c3ccc(F)cc3)nc2c1
EC50 (Mus musculus [1]): 0.9 µM | half-life [7]: 16.1 min

CC(C)C(=O)Nc1ccc2oc(-c3cccc(Cl)c3)nc2c1
EC50 (Mus musculus [1]): 4.5 µM

CC(C)C(=O)Nc1ccc2oc(-c3ccccc3Cl)nc2c1
EC50 (Mus musculus [1]): 1.1 µM

CC(C)C(=O)Nc1ccc2oc(-c3cccc(Cl)c3Cl)nc2c1
EC50 (Mus musculus [1]): 10 µM

CC(C)C(=O)Nc1ccc2oc(-c3ccc(Cl)cc3Cl)nc2c1
Activity (Mus musculus [2]): 53%

CC(C)C(=O)Nc1ccc2oc(-c3cc(Cl)ccc3Cl)nc2c1
EC50 (Mus musculus [1]): > 30 µM

Cc1ccc(-c2nc3c(NC(=O)C(C)C)cccc3o2)cc1
EC50 (Mus musculus [1]): > 30 µM

CC(C)C(=O)Nc1ccc2nc(-c3ccc(Cl)cc3)oc2c1
EC50 (Mus musculus [1]): 3 µM

CC(C)C(=O)Nc1cc2oc(-c3ccc(Cl)cc3)nc2cc1Cl
EC50 (Mus musculus [1]): > 30 µM

CC(C)C(=O)Nc1ccc2nc(-c3cccc(Cl)c3Cl)oc2c1
EC50 (Mus musculus [1]): > 30 µM

CC(C)C(=O)Nc1ccc2nc(-c3ccc(Cl)c(Cl)c3)oc2c1
EC50 (Mus musculus [1]): 4 µM | Activity (Mus musculus [11]): 111.5%

CCS(=O)(=O)c1ccc2oc(-c3ccc(Cl)c(Cl)c3)nc2c1
solubility kinetic [3]: 3 µM (≈ 1.07 µg/mL) | EC50 (Mus musculus [1]): 3 µM | half-life [5]: 105 min | half-life [7]: 101 min | Activity (Mus musculus [11]): 138.3%

CCS(=O)(=O)c1ccc2oc(-c3cccc(Cl)c3)nc2c1
EC50 (Mus musculus [1]): > 30 µM

CCS(=O)(=O)c1ccc2oc(-c3cccc(Cl)c3Cl)nc2c1
Activity (Mus musculus [2]): 40%

CCS(=O)(=O)c1ccc2oc(-c3ccc(Cl)cn3)nc2c1
EC50 (Mus musculus [1]): > 30 µM

CCS(=O)(=O)c1ccc2oc(-c3cccc(Cl)c3F)nc2c1
EC50 (Mus musculus [1]): > 10 µM

CCS(=O)(=O)c1ccc2oc(-c3ccco3)nc2c1
EC50 (Mus musculus [1]): > 30 µM

CCS(=O)(=O)c1ccc2oc(-c3cccs3)nc2c1
Activity (Mus musculus [12]): 29%

CCS(=O)(=O)c1ccc2oc(-c3ccc4c(c3)OCO4)nc2c1
EC50 (Mus musculus [1]): 4.2 µM

CCS(=O)(=O)c1ccc2oc(-c3ccc4ccccc4n3)nc2c1
Activity (Mus musculus [10]): 59%

CCS(=O)(=O)c1ccc2oc(-c3cnc4ccccc4c3)nc2c1
EC50 (Mus musculus [1]): > 30 µM

CCS(=O)(=O)c1ccc2oc(-c3cc4ccccc4cn3)nc2c1
Activity (Mus musculus [2]): 63%

CCS(=O)(=O)c1ccc2oc(-c3ccc4ncccc4c3)nc2c1
EC50 (Mus musculus [1]): 1.9 µM

CCS(=O)(=O)c1ccc2oc(-c3ccc4nccnc4c3)nc2c1
EC50 (Mus musculus [1]): > 30 µM

CCS(=O)(=O)c1ccc2oc(-c3cccc4ccccc34)nc2c1
EC50 (Mus musculus [1]): > 30 µM

CCS(=O)(=O)c1ccc2oc(-c3ccc4sccc4c3)nc2c1
half-life [5]: 59 min | Activity (Mus musculus [2]): 86%

CCS(=O)(=O)c1ccc2oc(-c3ccc4c(c3)CCCC4)nc2c1
Activity (Mus musculus [2]): 51%

CCS(=O)(=O)c1ccc2oc(C3CCc4ccccc4C3)nc2c1 (configuration not stated)
Activity (Mus musculus [2]): 32%

CCS(=O)(=O)c1ccc2oc(-c3ccc4c(c3)CCC4)nc2c1
EC50 (Mus musculus [1]): 2.3 µM | half-life [5]: 20 min

CCS(=O)(=O)c1ccc2oc(-c3ccc4occc4c3)nc2c1
Activity (Mus musculus [2]): 73%

CCS(=O)(=O)c1ccc2oc(-c3ccc4[nH]ccc4c3)nc2c1
Activity (Mus musculus [2]): 81%

CCS(=O)(=O)c1ccc2oc(-c3ccc(-c4ccccc4)cc3)nc2c1
EC50 (Mus musculus [1]): > 30 µM

CCS(=O)(=O)c1ccc2oc(-c3ccc(Oc4ccccc4)cc3)nc2c1
EC50 (Mus musculus [1]): > 30 µM

CCS(=O)(=O)c1ccc2oc(-c3cccc(Oc4ccccc4)c3)nc2c1
EC50 (Mus musculus [1]): > 30 µM

CCS(=O)(=O)c1ccc2oc(Cc3ccc4ccccc4c3)nc2c1
EC50 (Mus musculus [1]): > 30 µM

CCS(=O)(=O)c1ccc2oc(/C=C/c3ccccc3)nc2c1
Activity (Mus musculus [2]): 53%

CCCc1nc2cc(S(=O)(=O)CC)ccc2o1
Activity (Mus musculus [2]): 14%

CCS(=O)(=O)c1ccc2oc(C3CCCCC3)nc2c1
Activity (Mus musculus [2]): 25%

CCCS(=O)(=O)c1ccc2oc(-c3ccc(Cl)cc3)nc2c1
EC50 (Mus musculus [1]): > 30 µM

CS(=O)(=O)c1ccc2oc(-c3ccc(Cl)cc3)nc2c1
Activity (Mus musculus [2]): 53%

CC(C)S(=O)(=O)c1ccc2oc(-c3ccc(Cl)cc3)nc2c1
EC50 (Mus musculus [1]): 10.2 µM

CC(C)S(=O)(=O)c1ccc2oc(-c3ccc(Cl)c(Cl)c3)nc2c1
Activity (Mus musculus [2]): 45%

NS(=O)(=O)c1ccc2oc(-c3ccc(Cl)cc3)nc2c1
Activity (Mus musculus [12]): 60%

O=S(=O)(O)c1ccc2oc(-c3ccc(Cl)cc3)nc2c1
EC50 (Mus musculus [1]): > 30 µM

CCN(CC)S(=O)(=O)c1ccc2oc(-c3ccc(Cl)cc3)nc2c1
Activity (Mus musculus [2]): 28%

CCS(=O)(=O)c1ccc2nc(-c3ccc(Cl)cc3)oc2c1
EC50 (Mus musculus [1]): > 30 µM

CCS(=O)(=O)c1ccc2nc(-c3ccc(Cl)c(Cl)c3)oc2c1
EC50 (Mus musculus [1]): 10.6 µM

CS(=O)(=O)c1ccc2oc(-c3ccc4ccccc4c3)nc2c1
Activity (Mus musculus [10]): 95% | half-life [7]: 33.4 min

CCS(=O)(=O)c1ccc2oc(-c3ccccc3Cl)nc2c1
Activity (Mus musculus [12]): 62%

CCS(=O)(=O)c1ccc2oc(-c3ccccc3)nc2c1
solubility kinetic [3]: 100 µM (≈ 28.7 µg/mL) | Activity (Mus musculus [2]): 69%
